# Legend:
# [1] = tested on: Mycobacterium tuberculosis; experiment: Antimycobacterial activity against multidrug-resistant Mycobacterium tuberculosis 09710 after 7 days by serial double dilution technique; format: functional; settings: Mycobacterium tuberculosis, 09710, 168 h
# Outline: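 MDR strain (resistant to RIF, INH, EMB, SM), clinical isolate, tested by rapid direct susceptibility test. Compounds two-fold diluted in 2× Advanced Middlebrook 7H9 broth, final 256 to 1 µg/ml, mixed 1:1 with suspension containing 4 × 10^-3 mg cells. Incubated sealed at 37 °C in wet box; read at 3 days, redetermined at 7 days by high-magnification visual system. MIC = complete growth inhibition.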
# [2] = tested on: Mycobacterium tuberculosis; experiment: Ratio of compound MIC to ciprofloxacin MIC for multidrug-resistant Mycobacterium tuberculosis 09710; format: functional
SMILES,MIC [1],Ratio [2]
COc1c(N2CCNCC2)c(F)cc2c(=O)c(C(=O)O)cn(C3CC3)c12,11.1 µM,–
COc1c(N2CCN(CN3C(=O)C(=O)c4ccccc43)CC2)c(F)cc2c(=O)c(C(=O)O)cn(C3CC3)c12,30.8 µM,–
COc1c(N2CCN(CN3C(=O)C(=O)c4cc(F)ccc43)CC2)c(F)cc2c(=O)c(C(=O)O)cn(C3CC3)c12,14.9 µM,–
COc1c(N2CCN(CN3C(=O)/C(=N\O)c4ccccc43)CC2)c(F)cc2c(=O)c(C(=O)O)cn(C3CC3)c12,29.9 µM,–
COc1c(N2CCN(CN3C(=O)/C(=N\O)c4cc(F)ccc43)CC2)c(F)cc2c(=O)c(C(=O)O)cn(C3CC3)c12,14.5 µM,–
CO/N=C1\C(=O)N(CN2CCN(c3c(F)cc4c(=O)c(C(=O)O)cn(C5CC5)c4c3OC)CC2)c2ccccc21,14.6 µM,–
CO/N=C1\C(=O)N(CN2CCN(c3c(F)cc4c(=O)c(C(=O)O)cn(C5CC5)c4c3OC)CC2)c2ccc(F)cc21,7.05 µM,3.5
CCO/N=C1\C(=O)N(CN2CCN(c3c(F)cc4c(=O)c(C(=O)O)cn(C5CC5)c4c3OC)CC2)c2ccccc21,28.4 µM,–
COc1c(N2CCN(CN3C(=O)/C(=N\NC(N)=O)c4ccccc43)CC2)c(F)cc2c(=O)c(C(=O)O)cn(C3CC3)c12,6.93 µM,3.5
COc1c(N2CCN(CN3C(=O)/C(=N\NC(N)=O)c4cc(F)ccc43)CC2)c(F)cc2c(=O)c(C(=O)O)cn(C3CC3)c12,6.72 µM,3.5
COc1c(N2CCN(CN3C(=O)/C(=N\NC(N)=S)c4ccccc43)CC2)c(F)cc2c(=O)c(C(=O)O)cn(C3CC3)c12,6.75 µM,3.5
O=C(O)c1cn(C2CC2)c2cc(N3CCNCC3)c(F)cc2c1=O [CIPROFLOXACIN],24.2 µM,–
NNC(=O)c1ccncc1 [ISONIAZID],467 µM,–
CO[C@H]1/C=C/O[C@@]2(C)Oc3c(C)c(O)c4c(O)c(c(/C=N/N5CCN(C)CC5)c(O)c4c3C2=O)NC(=O)/C(C)=C\C=C\[C@H](C)[C@H](O)[C@@H](C)[C@@H](O)[C@@H](C)[C@H](OC(C)=O)[C@@H]1C [RIFAMPIN],> 311 µM,–
